Measured values from ChEMBL document CHEMBL5661970 (Cancer Res, 2006).
Calls of active or inactive are those of the source. The rule behind the calls is not given here.

Legend:
[1] = target: Insulin-like growth factor 1 receptor (Homo sapiens, UniProt P08069); test: Inhibition of IGF-1R (unknown origin) in presence of ATP
In short: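 Cell-free kinase assay using recombinant tyrosine kinases with 1 μmol/L ATP, run in quadruplicate. IC50 values determined.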

[2] = target: Tyrosine-protein kinase JAK2 (Homo sapiens, UniProt O60674); test: Inhibition of Jak2 (unknown origin) in presence of ATP
[3] = target: Mitogen-activated protein kinase 3 (Homo sapiens, UniProt P27361); test: Inhibition of ERK1 phosphorylation in VEGF-stimulated serum-starved human HUVEC cells by immunoblotting analysis; assay type: cell-based
In short: (§1)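 HUVECs serum-starved, treated with inhibitor (DMSO stock diluted in medium), then stimulated with VEGF. Lysates run on SDS-PAGE and immunoblotted with anti-phospho-p44/42 MAPK antibody. Four independent experiments.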

[4] = target: Mitogen-activated protein kinase 1 (Homo sapiens, UniProt P28482); test: Inhibition of ERK2 phosphorylation in VEGF-stimulated serum-starved human HUVEC cells by immunoblotting analysis; assay type: cell-based; in short: as §1
MDA-MB-231 [5] = test: Antitumor activity against human MDA-MB-231 cells xenografted in gamma-irradiation induced RH-rnu/rnu athymic rat assessed as tumor growth inhibition at 0.2 mg/kg, po administered once daily for 2 weeks and measured on day 14 relative to control; assay type: functional; details: MDA-MB-231, light or radiation study, 336 h, read-out: TGI
In short: (§2)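 Rats were γ-irradiated with 7 Gy whole body, and 24 h later received s.c. tumor cells. Fragments (20-30 mg) from ~1,500 mm3 tumors were then implanted s.c. into irradiated athymic rats. Oral dosing at 0.2 or 1 mg/kg or vehicle ran once daily for 2 weeks from day 0. Tumors were measured with calipers twice weekly (length×width²×0.5). TGI% was taken versus vehicle on day 14 (BxPC-3: day 13), with an unpaired t test on RTV.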

MDA-MB-231 [6] = test: Antitumor activity against human MDA-MB-231 cells xenografted in gamma-irradiation induced RH-rnu/rnu athymic rat assessed as tumor growth inhibition at 1.0 mg/kg, po administered once daily for 2 weeks and measured on day 14 relative to control; assay type: functional; details: MDA-MB-231, light or radiation study, 336 h, read-out: TGI; in short: as §2
LoVo [7] = test: Antitumor activity against human LoVo cells xenografted in gamma-irradiation induced RH-rnu/rnu athymic rat assessed as tumor growth inhibition at 1.0 mg/kg, po administered once daily for 2 weeks and measured on day 14 relative to control; assay type: functional; details: light or radiation study, 336 h, read-out: TGI; in short: as §2
LS174T = test: Antitumor activity against human LS174T cells xenografted in gamma-irradiation induced RH-rnu/rnu athymic rat assessed as tumor growth inhibition at 1.0 mg/kg, po administered once daily for 2 weeks and measured on day 14 relative to control; assay type: functional; details: light or radiation study, 336 h, read-out: TGI; in short: as §2
SK-HEP1 = test: Antitumor activity against human SK-HEP1 cells xenografted in gamma-irradiation induced RH-rnu/rnu athymic rat assessed as tumor growth inhibition at 1.0 mg/kg, po administered once daily for 2 weeks and measured on day 14 relative to control; assay type: functional; details: SK-HEP1, light or radiation study, 336 h, read-out: TGI
Calu-6 [8] = test: Antitumor activity against human Calu-6 cells xenografted in gamma-irradiation induced RH-rnu/rnu athymic rat assessed as tumor growth inhibition at 1.0 mg/kg, po administered once daily for 2 weeks and measured on day 14 relative to control; assay type: functional; details: Calu-6, light or radiation study, 336 h, read-out: TGI; in short: as §2
[9] = Antitumor activity against human CGL-9 cells xenografted in gamma-irradiation induced RH-rnu/rnu athymic rat assessed as tumor growth inhibition at 0.2 mg/kg, po administered once daily for 2 weeks and measured on day 14 relative to control; assay type: functional; details: CGL-9, light or radiation study, 336 h, read-out: TGI; in short: as §2
LoVo [10] = test: Antitumor activity against human LoVo cells xenografted in gamma-irradiation induced RH-rnu/rnu athymic rat assessed as relative tumor volume at 1 mg/kg, po administered once daily for 2 weeks and measured on day 21; assay type: functional
In short: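 Tumor fragments were grown in γ-irradiated (7 Gy) athymic rats, followed by once-daily oral dosing at 1 mg/kg for 2 weeks. Tumor volume was measured with calipers as length×width²×0.5. Relative tumor volume was calculated as volume on day x divided by volume on day 0.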

Calu-6 [11] = test: Antitumor activity against human Calu-6 cells xenografted in RH-rnu/rnu athymic rat assessed as tumor growth inhibition at 0.2 mg/kg, po administered once daily for 6 to 21 days by DCE-MRI analysis; assay type: functional, organism-based; details: time 6-21 day
In short: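 Calu-6 tumor-bearing athymic rats were randomized at 274-287 mm3 and dosed orally at 0.2 or 1.0 mg/kg or vehicle once daily on days 0-13. Tumor growth was followed by T2-weighted MRI at 1.5 T through day 21.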

Calu-6 [12] = test: Antitumor activity against human Calu-6 cells xenografted in RH-rnu/rnu athymic rat assessed as capillary permeability in tumor measured on day 21 by DCE-MRI analysis; assay type: functional, cell-based
[13] = AUC (0-infinity) in F344/N JcL-rnu athymic rat at 0.2 mg/kg, po measured upto 72 hrs by HPLC-MS/MS analysis; assay type: ADME, organism-based; details: in vivo
In short: (§3)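 Female athymic rats, four per group, given a single oral dose suspended in 0.5% methyl cellulose in water. Tail-vein blood was drawn at set times up to 72 h. Serum was spiked with internal standard, deproteinated with acetonitrile and analysed by HPLC-MS/MS. AUCinf came from noncompartmental analysis.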

[14] = AUC (0-infinity) in F344/N JcL-rnu athymic rat at 1 mg/kg, po measured upto 72 hrs by HPLC-MS/MS analysis; assay type: ADME, organism-based; details: in vivo; in short: as §3
[15] = Apparent oral clearance in F344/N JcL-rnu athymic rat at 0.04 mg/kg, po measured upto 72 hrs by HPLC-MS/MS analysis; assay type: ADME, organism-based; details: in vivo
In short: (§4)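 Female F344/N JcL-rnu rats, four per group, single p.o. dose suspended in 0.5% methyl cellulose. Tail-vein blood sampled at set times to 72 h. Serum spiked with internal standard, deproteinated with acetonitrile, analysed by HPLC-MS/MS. Parameters derived by noncompartmental analysis.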

[16] = Apparent oral volume of distribution in F344/N JcL-rnu athymic rat at 0.2 mg/kg, po measured upto 72 hrs by HPLC-MS/MS analysis; assay type: ADME, organism-based; details: in vivo; in short: as §4
[17] = Apparent oral volume of distribution in F344/N JcL-rnu athymic rat at 1 mg/kg, po measured upto 72 hrs by HPLC-MS/MS analysis; assay type: ADME, organism-based; details: in vivo; in short: as §4
[18] = Apparent oral volume of distribution in F344/N JcL-rnu athymic rat at 5 mg/kg, po measured upto 72 hrs by HPLC-MS/MS analysis; assay type: ADME, organism-based; details: in vivo; in short: as §4
[19] = Half life in F344/N JcL-rnu athymic rat at 0.04 mg/kg, po measured upto 72 hrs by HPLC-MS/MS analysis; assay type: ADME, organism-based; details: in vivo; in short: as §4
[20] = Half life in F344/N JcL-rnu athymic rat at 5 mg/kg, po measured upto 72 hrs by HPLC-MS/MS analysis; assay type: ADME, organism-based; details: in vivo; in short: as §4
[21] = Cmax in F344/N JcL-rnu athymic rat at 5 mg/kg, po measured upto 72 hrs by HPLC-MS/MS analysis; assay type: ADME, organism-based; details: in vivo; in short: as §4
Calu-6 [22] = test: Antitumor activity against human Calu-6 cells xenografted in RH-rnu/rnu athymic rat assessed as decrease in capillary permeability in tumor at 1 mg/kg, po measured on day 2 by DCE-MRI analysis relative to control; parameters: scale not given: the % may be the effect or the level left

Chain of Mitogen-activated protein kinase 3 (P27361 whole entry): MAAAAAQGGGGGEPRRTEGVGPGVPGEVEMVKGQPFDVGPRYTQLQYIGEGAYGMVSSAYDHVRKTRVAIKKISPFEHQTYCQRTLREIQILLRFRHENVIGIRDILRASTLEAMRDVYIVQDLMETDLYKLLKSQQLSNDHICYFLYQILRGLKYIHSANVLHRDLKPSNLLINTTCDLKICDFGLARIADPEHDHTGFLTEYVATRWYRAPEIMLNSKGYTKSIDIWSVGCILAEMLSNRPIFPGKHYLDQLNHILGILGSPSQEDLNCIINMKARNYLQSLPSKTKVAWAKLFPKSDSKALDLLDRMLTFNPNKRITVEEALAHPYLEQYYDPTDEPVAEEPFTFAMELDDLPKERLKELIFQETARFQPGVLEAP
Chain of Tyrosine-protein kinase JAK2 (O60674 whole entry): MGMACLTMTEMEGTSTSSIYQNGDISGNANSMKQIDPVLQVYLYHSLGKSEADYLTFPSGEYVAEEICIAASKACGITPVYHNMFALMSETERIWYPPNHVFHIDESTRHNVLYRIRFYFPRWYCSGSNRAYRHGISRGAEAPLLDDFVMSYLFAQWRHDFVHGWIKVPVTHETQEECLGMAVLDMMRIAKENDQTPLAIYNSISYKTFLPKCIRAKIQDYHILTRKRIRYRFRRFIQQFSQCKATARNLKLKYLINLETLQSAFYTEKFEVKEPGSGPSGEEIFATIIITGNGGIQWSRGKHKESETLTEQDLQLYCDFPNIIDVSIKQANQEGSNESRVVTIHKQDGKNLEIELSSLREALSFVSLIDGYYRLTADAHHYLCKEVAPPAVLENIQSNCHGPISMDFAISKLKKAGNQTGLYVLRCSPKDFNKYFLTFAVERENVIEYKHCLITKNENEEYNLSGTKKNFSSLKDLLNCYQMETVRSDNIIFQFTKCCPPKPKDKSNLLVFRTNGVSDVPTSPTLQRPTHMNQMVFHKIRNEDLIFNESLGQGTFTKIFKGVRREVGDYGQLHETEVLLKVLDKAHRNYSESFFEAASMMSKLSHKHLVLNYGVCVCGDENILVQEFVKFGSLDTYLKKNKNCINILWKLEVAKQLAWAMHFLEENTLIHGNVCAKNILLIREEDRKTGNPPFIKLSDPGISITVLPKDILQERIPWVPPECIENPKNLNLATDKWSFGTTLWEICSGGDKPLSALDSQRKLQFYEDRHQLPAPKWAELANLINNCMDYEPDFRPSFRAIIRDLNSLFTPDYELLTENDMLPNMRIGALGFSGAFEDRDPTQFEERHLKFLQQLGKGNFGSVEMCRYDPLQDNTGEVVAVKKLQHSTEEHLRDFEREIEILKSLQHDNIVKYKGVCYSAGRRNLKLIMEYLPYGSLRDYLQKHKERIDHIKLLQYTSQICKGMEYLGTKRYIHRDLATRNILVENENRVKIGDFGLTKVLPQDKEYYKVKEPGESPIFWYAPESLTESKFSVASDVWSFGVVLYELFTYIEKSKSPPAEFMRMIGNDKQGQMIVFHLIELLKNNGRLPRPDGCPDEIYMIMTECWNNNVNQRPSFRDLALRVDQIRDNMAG
Chain of Mitogen-activated protein kinase 1 (P28482 whole entry): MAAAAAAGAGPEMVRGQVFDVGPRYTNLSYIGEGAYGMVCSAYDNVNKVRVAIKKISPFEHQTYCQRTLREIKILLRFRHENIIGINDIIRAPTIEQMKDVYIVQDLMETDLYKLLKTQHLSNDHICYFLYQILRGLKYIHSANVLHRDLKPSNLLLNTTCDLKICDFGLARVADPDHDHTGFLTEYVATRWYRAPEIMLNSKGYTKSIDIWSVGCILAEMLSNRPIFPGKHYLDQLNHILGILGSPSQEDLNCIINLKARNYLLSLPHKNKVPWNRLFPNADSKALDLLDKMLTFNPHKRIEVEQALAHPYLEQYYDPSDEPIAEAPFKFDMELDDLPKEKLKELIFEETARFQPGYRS
Chain of Insulin-like growth factor 1 receptor (P08069 31-736 limits assumed): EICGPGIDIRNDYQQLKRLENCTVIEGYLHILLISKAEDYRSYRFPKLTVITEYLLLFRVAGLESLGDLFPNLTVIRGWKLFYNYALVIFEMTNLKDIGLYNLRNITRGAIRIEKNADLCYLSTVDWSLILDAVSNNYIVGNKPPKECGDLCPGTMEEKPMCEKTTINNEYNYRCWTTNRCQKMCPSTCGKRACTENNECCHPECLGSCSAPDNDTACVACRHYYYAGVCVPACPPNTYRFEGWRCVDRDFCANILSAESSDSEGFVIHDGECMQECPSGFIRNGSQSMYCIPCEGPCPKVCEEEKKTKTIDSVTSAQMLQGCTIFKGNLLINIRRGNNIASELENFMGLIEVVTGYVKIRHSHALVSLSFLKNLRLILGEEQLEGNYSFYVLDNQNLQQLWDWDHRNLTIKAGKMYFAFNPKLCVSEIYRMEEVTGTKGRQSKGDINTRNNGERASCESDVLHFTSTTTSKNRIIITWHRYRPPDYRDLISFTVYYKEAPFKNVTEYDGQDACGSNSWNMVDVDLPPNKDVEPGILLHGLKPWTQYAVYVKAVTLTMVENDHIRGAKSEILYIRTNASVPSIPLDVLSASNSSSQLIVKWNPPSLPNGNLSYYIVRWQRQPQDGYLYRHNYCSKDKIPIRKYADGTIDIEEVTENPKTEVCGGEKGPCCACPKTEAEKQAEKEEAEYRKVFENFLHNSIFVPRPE
Chain of Insulin-like growth factor 1 receptor (P08069 741-1367 limits assumed): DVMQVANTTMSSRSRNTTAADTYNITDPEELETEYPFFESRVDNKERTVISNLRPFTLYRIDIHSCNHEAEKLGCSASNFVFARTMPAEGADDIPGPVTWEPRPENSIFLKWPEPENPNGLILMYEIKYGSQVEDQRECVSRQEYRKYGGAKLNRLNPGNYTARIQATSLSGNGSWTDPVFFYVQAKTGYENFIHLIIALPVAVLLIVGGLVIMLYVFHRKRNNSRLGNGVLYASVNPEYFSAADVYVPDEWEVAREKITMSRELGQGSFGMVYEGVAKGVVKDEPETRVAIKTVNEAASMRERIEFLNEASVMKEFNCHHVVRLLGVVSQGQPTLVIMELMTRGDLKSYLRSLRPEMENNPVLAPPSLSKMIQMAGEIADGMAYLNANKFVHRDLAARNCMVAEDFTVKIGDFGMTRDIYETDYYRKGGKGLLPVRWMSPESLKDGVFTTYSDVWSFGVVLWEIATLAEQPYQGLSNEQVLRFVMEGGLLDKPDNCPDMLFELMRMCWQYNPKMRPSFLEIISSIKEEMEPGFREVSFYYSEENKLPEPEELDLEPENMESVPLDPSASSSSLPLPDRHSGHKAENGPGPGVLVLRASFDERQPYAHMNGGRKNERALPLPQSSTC

**Q.** For `COc1cc2nccc(Oc3ccc(NC(=O)Nc4cc(C)on4)c(Cl)c3)c2cc1OC` [TIVOZANIB], which IC50 [1] is on record?
**A.** The IC50 was greater than 1000 nM.

**Q.** And the IC50 [2]?
**A.** The IC50 was greater than 1000 nM.

**Q.** What about the IC50 [3] of the same compound?
**A.** Its IC50 is 0.13 nM.

**Q.** And the IC50 [4]?
**A.** The IC50 was 0.18 nM.

**Q.** What about the inhibition in vivo at 0.2 mg/kg (MDA-MB-231 [5]) of the same compound?
**A.** Its inhibition in vivo at 0.2 mg/kg is 77%.

**Q.** And the inhibition in vivo at 1 mg/kg (MDA-MB-231 [6])?
**A.** The inhibition in vivo at 1 mg/kg was greater than 100%.

**Q.** What about the inhibition in vivo at 1 mg/kg (LoVo [7]) of the same compound?
**A.** Its inhibition in vivo at 1 mg/kg is greater than 100%.

**Q.** And the inhibition in vivo at 1 mg/kg (LS174T)?
**A.** Its inhibition in vivo at 1 mg/kg is 99.7%.

**Q.** And the inhibition in vivo at 1 mg/kg (SK-HEP1)?
**A.** Its inhibition in vivo at 1 mg/kg is 89.9%.

**Q.** And the inhibition in vivo at 1 mg/kg (Calu-6 [8])?
**A.** The inhibition in vivo at 1 mg/kg was 99.2%.

**Q.** What about the inhibition in vivo at 0.2 mg/kg [9] of the same compound?
**A.** Its inhibition in vivo at 0.2 mg/kg is 46%.

**Q.** And the Activity (LoVo [10])?
**A.** The Activity was 0.85.

**Q.** What about the Activity (Calu-6 [11]) of the same compound?
**A.** Its Activity is “Active”.

**Q.** And the Activity (Calu-6 [12])?
**A.** Its Activity is “inactive”.

**Q.** What about the AUC(0-inf) [13] of the same compound?
**A.** The AUC(0-inf) was 1640 ng·h/mL.

**Q.** And the AUC(0-inf) [14]?
**A.** The AUC(0-inf) was 7640 ng·h/mL.

**Q.** What about the CL/F [15] of the same compound?
**A.** The CL/F was 2.03 mL/min/kg.

**Q.** And the Vd/F [16]?
**A.** Its Vd/F is 1.4 L/kg.

**Q.** And the Vd/F [17]?
**A.** The Vd/F was 1.54 L/kg.

**Q.** And the Vd/F [18]?
**A.** The Vd/F was 1.29 L/kg.

**Q.** And the half-life [19]?
**A.** The half-life was 9.25 h.

**Q.** What about the half-life [20] of the same compound?
**A.** Its half-life is 7.94 h.

**Q.** And the Cmax [21]?
**A.** Its Cmax is 2820 ng/mL.

**Q.** What about the Activity (Calu-6 [22]) of the same compound?
**A.** Its Activity is 55%.
